Measurements from ChEMBL document CHEMBL1287652, “QSAR modeling, synthesis and bioassay of diverse leukemia RPMI-8226 cell line active agents” (2010).

Experiment: Antitumor activity against human […] cells at 10 uM after 48 hrs by sulforhodamine B assay relative to control
Format: functional
In short: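 NCI panel lines were grown in RPMI-1640 with 5% FBS and 2 mM L-glutamine and seeded at 5000–40,000 cells/well according to doubling time. After 24 h at 37 °C, 5% CO2, one dose from a DMSO stock was added for 48 h. Cells were TCA-fixed (10% final adherent, 16% suspension), SRB-stained and read at 515 nm. Percent growth is relative to untreated control.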

SMILES	inhibition at 10 µM [%]
[3H]N1C(=O)[C@@]2(c3ccccc31)N(C)C[C@@H](c1ccc(OC)cc1)[C@@]21Cc2ccccc2C1=O	33.2
[3H]C([3H])([3H])N1C(=O)[C@@]2(c3ccccc31)N(C)C[C@@H](c1ccc(OC)cc1)[C@@]21Cc2ccccc2C1=O	82.3
[3H]N1C(=O)[C@@]2(c3ccccc31)N(C)C[C@@H](c1cccs1)[C@@]21Cc2ccccc2C1=O	10.9
[3H]C([3H])([3H])N1C(=O)[C@@]2(c3ccccc31)N(C)C[C@@H](c1cccs1)[C@@]21Cc2ccccc2C1=O	12.1
[3H]N1C(=O)[C@@]2(c3ccccc31)N(C)C[C@@H](c1ccc(Cl)cc1)[C@@]21Cc2ccccc2C1=O	63.4
[3H]C([3H])([3H])N1C(=O)[C@@]2(c3ccccc31)N(C)C[C@@H](c1ccc(Cl)cc1)[C@@]21Cc2ccccc2C1=O	86.6
O=C(N/C(=C\c1ccccc1OCCOc1ccccc1/C=C(\NC(=O)c1ccccc1)C(=O)N1CCCCC1)C(=O)N1CCCCC1)c1ccccc1	18.3
O=C(N/C(=C\c1ccccc1OCCOc1ccccc1/C=C(\NC(=O)c1ccccc1)C(=O)N1CCOCC1)C(=O)N1CCOCC1)c1ccccc1	9.15
CN1CCN(C(=O)/C(=C/c2ccccc2OCCOc2ccccc2/C=C(\NC(=O)c2ccccc2)C(=O)N2CCN(C)CC2)NC(=O)c2ccccc2)CC1	14.7
O=C(Nc1ccc(Cl)cc1)/C(=C/c1ccccc1OCCOc1ccccc1/C=C(\NC(=O)c1ccccc1)C(=O)Nc1ccc(Cl)cc1)NC(=O)c1ccccc1	6.03
CN1C/C(=C\c2ccc(Cl)cc2)C(=O)[C@@]2(C1)[C@H](c1ccc(Cl)cc1)CN(C)[C@]21C(=O)Nc2ccccc21	61.5
CN1C/C(=C\c2ccc(Cl)cc2)C(=O)[C@@]2(C1)[C@H](c1ccc(Cl)cc1)CN(C)[C@]21C(=O)N(C)c2ccccc21	62
COc1ccc([C@@H]2C(c3ccccc3)=NN(c3cccc(Cl)c3)[C@]23CCSc2ccccc2C3=O)cc1	34.3
O=C1c2ccccc2SCC[C@@]12[C@H](c1cccs1)C(c1ccccc1)=NN2c1cccc(Cl)c1	29.8
COc1ccc(/C=C2\CN(C)C[C@]3(C2=O)[C@H](c2ccc(OC)cc2)CN(C)[C@]32C(=O)Nc3ccccc32)cc1	79.3
O=C(Nc1ccccc1)c1c(-c2ccc(Cl)cc2)cc(-c2ccccc2)nc1N1CCCCC1	13
Cc1ccc(NC(=O)c2c(-c3ccc(Cl)cc3)cc(-c3ccccc3)nc2N2CCCCC2)cc1	24

SMILES	inhibition at 10 µM [%]
O=C1c2ccccc2SCC[C@@]12[C@H](c1ccc(Cl)cc1)C(c1ccccc1)=NN2c1cccc(Cl)c1	33.2
O=C(Nc1ccccc1)c1c(-c2ccc(Cl)cc2)cc(-c2ccccc2)nc1N1CCOCC1	51
Cc1ccc(NC(=O)c2c(-c3ccc(Cl)cc3)cc(-c3ccccc3)nc2N2CCOCC2)cc1	39
Nc1nc(-c2ccccc2)cc(-c2ccc(Cl)cc2)c1C(=O)Nc1ccccc1	46
Cc1ccc(NC(=O)c2c(-c3ccc(Cl)cc3)cc(-c3ccccc3)nc2N)cc1	71
O=C(Nc1ccccc1)c1c(-c2ccc(Cl)cc2)cc(-c2ccccc2)nc1Nc1ccccc1	15
O=C(Nc1ccccc1)c1c(-c2ccc(Cl)cc2)cc(-c2ccccc2)nc1Nc1ccc(Cl)cc1	53
CN1C/C(=C\c2cccs2)C(=O)[C@@]2(C1)[C@H](c1cccs1)CN(C)[C@]21C(=O)N(C)c2ccccc21	89.4
COc1ccc(Nc2nc(-c3ccccc3)cc(-c3ccc(Cl)cc3)c2C(=O)Nc2ccccc2)cc1	30
Cc1ccc(NC(=O)c2c(-c3ccc(Cl)cc3)cc(-c3ccccc3)nc2Nc2ccc(Cl)cc2)cc1	58
COc1ccc(Nc2nc(-c3ccccc3)cc(-c3ccc(Cl)cc3)c2C(=O)Nc2ccc(C)cc2)cc1	79
COc1nc(-c2cccs2)cc2c1c(=O)oc1ccccc12	9.11
Cn1c(S)n[n+]2c(N)c(C#N)c(-c3ccc(N4CCOCC4)cc3)c(C#N)c12	11.9
CCn1c(S)n[n+]2c(N)c(C#N)c(-c3ccc(N4CCOCC4)cc3)c(C#N)c12	24.9
COc1ccc(-c2c3c([nH]c(=S)c2C#N)-c2ccccc2SCC3)cc1	0.96
O=C(Nc1ccc(Cl)c(Cl)c1)Nc1ccccc1SCCCSc1ccccc1NC(=O)Nc1ccc(Cl)c(Cl)c1	108
